Measurements from ChEMBL document CHEMBL3779805, “Orally bioavailable pyridine and pyrimidine-based Factor XIa inhibitors: Discovery of the methyl N-phenyl carbamate P2 prime group” (Bioorg Med Chem, 2016).
Values belong to the compound of their own block, whether it stands above or below them.

Experiments:
Coagulation factor XI = Coagulation factor XI (Homo sapiens, UniProt P03951)
[1] = AUC in beagle dog plasma at 0.4 mg/kg, iv and 0.8 mg/kg, po by LC-MS/MS method; format: ADME, organism-based, Canis lupus familiaris
Procedure, shortened: (§1)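 Dogs dosed iv and po in N-in-1 (cassette) format. The same vehicle was used for both routes: 70% water, 10% ethanol, 10% dimethylacetamide, 10% polypropylene glycol.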

[2] = Oral bioavailability in beagle dog plasma at 0.8 mg/kg by LC-MS/MS method; format: ADME, organism-based, Canis lupus familiaris
Procedure, shortened: as §1

[3] = Clearance in beagle dog plasma at 0.4 mg/kg, iv and 0.8 mg/kg, po administered in cassette format by LC-MS/MS method; format: ADME, organism-based, Canis lupus familiaris
Procedure, shortened: as §1

[4] = Half life in beagle dog plasma at 0.4 mg/kg, iv and 0.8 mg/kg, po by LC-MS/MS method; format: ADME, organism-based, Canis lupus familiaris
Procedure, shortened: as §1

[5] = Volume of distribution at steady state in beagle dog plasma at 0.4 mg/kg, iv and 0.8 mg/kg, po by LC-MS/MS method; format: ADME, organism-based, Canis lupus familiaris; conditions: read-out: Vdss
Procedure, shortened: as §1

Plasma = assay: Anticoagulant activity in human plasma assessed as concentration required for 50% increase in activated partial thromboplastin time by automated coagulation analyzer; format: functional
Procedure, shortened: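 aPTT clotting assay in pooled normal human plasma on an automated coagulation analyzer with commercial reagents. EC1.5x is the inhibitor plasma concentration giving a 50% increase in clotting time over the no-inhibitor control.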

[6] = Oral bioavailability in beagle dog plasma at 0.19 mg/kg by LC-MS/MS method; format: ADME, organism-based, Canis lupus familiaris
Procedure, shortened: as §1

[7] = Volume of distribution at steady state in beagle dog plasma at 0.19 mg/kg, iv and 0.19 mg/kg, po by LC-MS/MS method; format: ADME, organism-based, Canis lupus familiaris; conditions: read-out: Vdss
Procedure, shortened: as §1

[8] = Clearance in beagle dog plasma at 0.19 mg/kg, iv and 0.19 mg/kg, po administered in cassette format by LC-MS/MS method; format: ADME, organism-based, Canis lupus familiaris
Procedure, shortened: as §1

[9] = Half life in beagle dog plasma at 0.19 mg/kg, iv and 0.19 mg/kg, po by LC-MS/MS method; format: ADME, organism-based, Canis lupus familiaris
Procedure, shortened: as §1

[10] = AUC in beagle dog plasma at 0.19 mg/kg, iv and 0.19 mg/kg, po by LC-MS/MS method; format: ADME, organism-based, Canis lupus familiaris
Procedure, shortened: as §1

Plasma kallikrein = Plasma kallikrein (Homo sapiens, UniProt P03952); assay: Inhibition of human plasma kallikrein assessed as reduction in release of p-nitroaniline after 10 to 120 mins by Michaelis-Menten equation analysis; format: cell-free
Chain of Plasma kallikrein (P03952 20-390 limits assumed): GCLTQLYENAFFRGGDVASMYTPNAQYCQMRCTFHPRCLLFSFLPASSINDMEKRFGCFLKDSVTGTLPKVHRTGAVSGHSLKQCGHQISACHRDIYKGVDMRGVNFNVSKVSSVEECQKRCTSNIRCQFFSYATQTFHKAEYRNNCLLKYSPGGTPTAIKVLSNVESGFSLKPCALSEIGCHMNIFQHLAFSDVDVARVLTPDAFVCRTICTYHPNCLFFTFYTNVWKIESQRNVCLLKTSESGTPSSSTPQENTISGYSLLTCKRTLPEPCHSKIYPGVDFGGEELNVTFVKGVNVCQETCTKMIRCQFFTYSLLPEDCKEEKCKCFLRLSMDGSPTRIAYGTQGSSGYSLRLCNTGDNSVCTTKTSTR
Chain of Plasma kallikrein (P03952 391-638 limits assumed): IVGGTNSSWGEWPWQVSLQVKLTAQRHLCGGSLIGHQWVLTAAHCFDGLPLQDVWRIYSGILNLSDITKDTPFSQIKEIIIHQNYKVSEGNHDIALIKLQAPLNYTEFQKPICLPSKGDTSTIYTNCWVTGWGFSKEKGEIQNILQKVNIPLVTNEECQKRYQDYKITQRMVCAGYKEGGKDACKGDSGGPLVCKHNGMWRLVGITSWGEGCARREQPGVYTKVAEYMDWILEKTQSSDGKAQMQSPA
Procedure, shortened: (§2)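 Purified human enzymes with commercial synthetic peptide substrates. IC50 from 4–11 inhibitor concentrations, run in duplicate at a fixed substrate concentration (standard error <20%). Ki = IC50/(1+S/Km), assuming competitive inhibition.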

[11] = target: Tissue-type plasminogen activator (Homo sapiens, UniProt P00750); assay: Inhibition of human TPA assessed as reduction in release of p-nitroaniline after 10 to 120 mins by Michaelis-Menten equation analysis
Chain of Tissue-type plasminogen activator (P00750 whole entry): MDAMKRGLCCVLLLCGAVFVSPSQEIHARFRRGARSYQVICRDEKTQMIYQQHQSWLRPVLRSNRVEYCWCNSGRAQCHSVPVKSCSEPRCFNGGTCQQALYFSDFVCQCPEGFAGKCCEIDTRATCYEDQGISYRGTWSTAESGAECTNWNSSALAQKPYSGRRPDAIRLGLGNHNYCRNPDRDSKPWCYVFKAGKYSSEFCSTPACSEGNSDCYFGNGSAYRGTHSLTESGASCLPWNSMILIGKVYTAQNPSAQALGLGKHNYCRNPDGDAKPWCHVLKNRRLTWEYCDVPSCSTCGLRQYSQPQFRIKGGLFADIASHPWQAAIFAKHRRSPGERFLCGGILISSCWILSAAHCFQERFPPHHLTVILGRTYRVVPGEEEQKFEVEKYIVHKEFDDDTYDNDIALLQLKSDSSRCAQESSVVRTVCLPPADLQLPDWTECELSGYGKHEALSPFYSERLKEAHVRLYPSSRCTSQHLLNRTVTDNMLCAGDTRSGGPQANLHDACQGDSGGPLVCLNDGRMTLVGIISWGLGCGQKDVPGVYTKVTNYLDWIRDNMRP
Procedure, shortened: as §2

Plasminogen = Plasminogen (Homo sapiens, UniProt P00747); assay: Inhibition of human plasmin assessed as reduction in release of p-nitroaniline after 10 to 120 mins by Michaelis-Menten equation analysis
Chain of Plasminogen (P00747 97-580 limits assumed): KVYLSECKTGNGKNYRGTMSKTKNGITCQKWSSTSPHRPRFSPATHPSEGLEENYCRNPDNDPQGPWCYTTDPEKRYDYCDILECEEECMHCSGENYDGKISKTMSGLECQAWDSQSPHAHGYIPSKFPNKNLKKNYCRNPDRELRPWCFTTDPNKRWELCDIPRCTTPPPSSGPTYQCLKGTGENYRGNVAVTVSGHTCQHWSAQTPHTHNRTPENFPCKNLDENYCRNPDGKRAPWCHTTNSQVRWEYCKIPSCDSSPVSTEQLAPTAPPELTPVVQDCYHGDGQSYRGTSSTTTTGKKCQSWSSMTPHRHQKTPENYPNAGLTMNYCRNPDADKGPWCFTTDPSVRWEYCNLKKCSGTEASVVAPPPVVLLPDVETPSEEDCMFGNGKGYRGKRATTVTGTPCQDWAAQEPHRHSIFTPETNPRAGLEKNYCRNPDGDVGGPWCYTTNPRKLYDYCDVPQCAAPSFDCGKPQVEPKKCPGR
Chain of Plasminogen (P00747 581-810 limits assumed): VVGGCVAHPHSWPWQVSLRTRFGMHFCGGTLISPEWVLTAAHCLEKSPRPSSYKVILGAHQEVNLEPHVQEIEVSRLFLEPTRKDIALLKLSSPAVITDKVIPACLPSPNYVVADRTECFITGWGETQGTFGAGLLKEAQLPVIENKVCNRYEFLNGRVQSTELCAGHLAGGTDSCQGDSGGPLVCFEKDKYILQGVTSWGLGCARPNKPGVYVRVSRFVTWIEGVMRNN
Procedure, shortened: as §2

Prothrombin = Prothrombin (Homo sapiens, UniProt P00734); assay: Inhibition of human coagulation thrombin assessed as reduction in release of p-nitroaniline after 10 to 120 mins by Michaelis-Menten equation analysis
Procedure, shortened: as §2

Coagulation factor VII = target: T1, Coagulation factor VII (Homo sapiens, UniProt P08709); assay: Inhibition of human coagulation factor 7a assessed as reduction in release of p-nitroaniline after 10 to 120 mins by Michaelis-Menten equation analysis
T1 sequence (P08709 whole entry): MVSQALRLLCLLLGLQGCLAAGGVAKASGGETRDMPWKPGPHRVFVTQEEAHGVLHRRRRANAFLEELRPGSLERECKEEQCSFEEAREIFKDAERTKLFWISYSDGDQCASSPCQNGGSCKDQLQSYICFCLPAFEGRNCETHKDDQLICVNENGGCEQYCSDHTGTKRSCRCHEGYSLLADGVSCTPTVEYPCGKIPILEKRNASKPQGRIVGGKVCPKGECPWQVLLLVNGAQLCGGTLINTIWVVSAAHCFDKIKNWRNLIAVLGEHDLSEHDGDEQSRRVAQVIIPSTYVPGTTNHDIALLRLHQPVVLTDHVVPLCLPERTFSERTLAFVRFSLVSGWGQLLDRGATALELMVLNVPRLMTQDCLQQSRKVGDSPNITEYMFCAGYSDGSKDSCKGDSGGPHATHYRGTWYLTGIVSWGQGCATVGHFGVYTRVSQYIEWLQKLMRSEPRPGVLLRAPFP
Procedure, shortened: as §2

[12] = Oral bioavailability in beagle dog plasma at 0.2 mg/kg by LC-MS/MS method; format: ADME, organism-based, Canis lupus familiaris
Procedure, shortened: as §1

[13] = target: Urokinase-type plasminogen activator (Homo sapiens, UniProt P00749); assay: Inhibition of human urokinase assessed as reduction in release of p-nitroaniline after 10 to 120 mins by Michaelis-Menten equation analysis
Procedure, shortened: as §2

Coagulation factor X = Coagulation factor X (Homo sapiens, UniProt P00742); assay: Inhibition of human coagulation factor 10a assessed as reduction in release of p-nitroaniline after 10 to 120 mins by Michaelis-Menten equation analysis
Chain of Coagulation factor X (P00742 41-179 limits assumed): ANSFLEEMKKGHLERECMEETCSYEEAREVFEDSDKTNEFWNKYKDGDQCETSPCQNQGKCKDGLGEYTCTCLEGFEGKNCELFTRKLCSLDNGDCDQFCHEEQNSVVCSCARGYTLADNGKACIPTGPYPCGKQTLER
Chain of Coagulation factor X (P00742 235-488 limits assumed): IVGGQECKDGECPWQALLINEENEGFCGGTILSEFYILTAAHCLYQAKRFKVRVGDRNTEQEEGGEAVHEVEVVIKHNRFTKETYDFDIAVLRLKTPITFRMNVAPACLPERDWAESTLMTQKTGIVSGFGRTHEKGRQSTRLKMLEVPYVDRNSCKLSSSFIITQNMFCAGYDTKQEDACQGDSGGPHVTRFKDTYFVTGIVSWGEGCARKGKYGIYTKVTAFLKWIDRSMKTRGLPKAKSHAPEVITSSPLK
Procedure, shortened: as §2

[14] = Inhibition of human […] chymotrypsin assessed as reduction in release of p-nitroaniline after 10 to 120 mins by Michaelis-Menten equation analysis
Canis familiaris [15] = assay: Clearance in beagle dog plasma at 0.25 mg/kg, iv and 0.2 mg/kg, po administered in cassette format by LC-MS/MS method; format: ADME, organism-based, Canis lupus familiaris; conditions: in vivo
Procedure, shortened: as §1

Canis familiaris [16] = assay: Oral bioavailability in beagle dog plasma at 1 mg/kg dosed in discrete format by LC-MS/MS method; format: ADME, organism-based, Canis lupus familiaris; conditions: in vivo
Procedure, shortened: (§3)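 Discrete oral dosing in dog at 1 mpk. Oral vehicle: 70% PEG400, 20% TPGS, 10% ethanol.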

[17] = Volume of distribution at steady state in beagle dog plasma at 0.25 mg/kg, iv and 0.2 mg/kg, po by LC-MS/MS method; format: ADME, organism-based, Canis lupus familiaris; conditions: read-out: Vdss
Procedure, shortened: as §1

Trypsin = Trypsin (Homo sapiens, UniProt P07477+P07478+P35030); assay: Inhibition of human coagulation trypsin assessed as reduction in release of p-nitroaniline after 10 to 120 mins by Michaelis-Menten equation analysis; format: protein assay
Procedure, shortened: as §2

[18] = target: Vitamin K-dependent protein C (Homo sapiens, UniProt P04070); assay: Inhibition of human activated protein C assessed as reduction in release of p-nitroaniline after 10 to 120 mins by Michaelis-Menten equation analysis
Chain of Vitamin K-dependent protein C (P04070 43-197 limits assumed): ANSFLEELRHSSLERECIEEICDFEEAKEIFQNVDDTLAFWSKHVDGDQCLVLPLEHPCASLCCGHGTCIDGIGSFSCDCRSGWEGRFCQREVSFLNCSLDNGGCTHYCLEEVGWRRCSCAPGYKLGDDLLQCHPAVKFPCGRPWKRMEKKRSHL
Chain of Vitamin K-dependent protein C (P04070 212-461 limits assumed): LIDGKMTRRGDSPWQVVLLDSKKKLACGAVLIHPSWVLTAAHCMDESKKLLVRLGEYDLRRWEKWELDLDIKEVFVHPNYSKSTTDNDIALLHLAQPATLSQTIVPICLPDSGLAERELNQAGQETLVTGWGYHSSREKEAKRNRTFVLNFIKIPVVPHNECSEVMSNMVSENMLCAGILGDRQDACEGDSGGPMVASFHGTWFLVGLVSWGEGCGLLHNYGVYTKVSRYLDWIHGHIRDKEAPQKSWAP
Procedure, shortened: as §2

Canis familiaris [19] = assay: AUC in beagle dog plasma at 1 mg/kg, po dosed in discrete format by LC-MS/MS method; format: ADME, organism-based, Canis lupus familiaris; conditions: in vivo
Procedure, shortened: as §3

[20] = Half life in beagle dog plasma at 0.25 mg/kg, iv and 0.2 mg/kg, po by LC-MS/MS method; format: ADME, organism-based, Canis lupus familiaris
Procedure, shortened: as §1

[21] = AUC in beagle dog plasma at 0.25 mg/kg, iv and 0.2 mg/kg, po by LC-MS/MS method; format: ADME, organism-based, Canis lupus familiaris
Procedure, shortened: as §1

Chain of Coagulation factor XI (P03951 19-387 limits assumed): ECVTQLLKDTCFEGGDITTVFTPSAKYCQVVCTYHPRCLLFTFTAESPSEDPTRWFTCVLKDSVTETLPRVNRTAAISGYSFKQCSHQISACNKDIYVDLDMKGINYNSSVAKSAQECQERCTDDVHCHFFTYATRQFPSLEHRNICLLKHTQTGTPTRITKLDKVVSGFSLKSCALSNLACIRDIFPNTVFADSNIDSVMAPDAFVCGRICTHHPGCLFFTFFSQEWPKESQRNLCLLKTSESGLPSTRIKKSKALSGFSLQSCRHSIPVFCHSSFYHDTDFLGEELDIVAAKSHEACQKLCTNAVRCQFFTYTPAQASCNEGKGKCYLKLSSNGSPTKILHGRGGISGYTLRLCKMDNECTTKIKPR
Chain of Coagulation factor XI (P03951 388-625 limits assumed): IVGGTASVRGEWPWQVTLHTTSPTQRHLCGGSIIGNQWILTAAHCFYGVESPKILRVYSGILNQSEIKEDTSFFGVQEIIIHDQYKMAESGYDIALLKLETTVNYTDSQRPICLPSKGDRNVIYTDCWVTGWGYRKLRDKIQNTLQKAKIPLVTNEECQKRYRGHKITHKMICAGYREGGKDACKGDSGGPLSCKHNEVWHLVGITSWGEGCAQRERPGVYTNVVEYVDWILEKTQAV

- Ki (Coagulation factor XI): 0.0024 µM
- AUC [1]: 0.01 µM·h
- bioavailability [2]: < 1%
- clearance [3]: 0.283 mL/min/kg
- half-life [4]: 1.1 h
- Vd [5]: 0.8 L/kg
SMILES: COC(=O)Nc1ccc(-c2cc([C@H](Cc3ccccc3)NC(=O)[C@H]3CC[C@H](CN)CC3)[nH]c(=O)c2)cc1
- EC1.5 (Plasma): 0.4 µM

- bioavailability [6]: 34%
- Vd [7]: 1.6 L/kg
- Ki (Coagulation factor XI): 0.011 µM
- clearance [8]: 5.6 mL/min/kg
- half-life [9]: 3.7 h
- AUC [10]: 0.28 µM·h
SMILES: COC(=O)Nc1ccc(-c2cc([C@H](Cc3ccccc3)NC(=O)/C=C/c3cc(Cl)ccc3-n3cnnn3)ccn2)cc1
- EC1.5 (Plasma): 26 µM

- Ki (Plasma kallikrein): 1.85 µM
- Ki [11]: 10.5 µM
- Ki (Plasminogen): 12.5 µM
- Ki (Prothrombin): > 13.3 µM
- Ki (Coagulation factor XI): 0.023 µM
- Ki (Coagulation factor VII): > 13.4 µM
- bioavailability [12]: 34%
- Ki [13]: > 29.7 µM
- Ki (Coagulation factor X): 1.13 µM
- Ki [14]: 29.5 µM
- clearance (Canis familiaris [15]): 6.1 mL/min/kg
- F (Canis familiaris [16]): 53%
- Vd [17]: 3.9 L/kg
- Ki (Trypsin): > 6.218 µM
- Ki [18]: > 30.2 µM
- AUC (Canis familiaris [19]): 1.878 µM·h
- half-life [20]: 8 h
- AUC [21]: 0.267 µM·h
SMILES: COC(=O)Nc1ccc(-c2ccnc([C@H](Cc3ccccc3)NC(=O)/C=C/c3cc(Cl)ccc3-n3cnnn3)c2)cc1
- EC1.5 (Plasma): >40 µM
